Test system: MS2 coat protein
Assay: apparent Kd, MS2 coat protein; higher = weaker binding; RNA-MaP array; FMN 200 µM where present
How it was run: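 Designs were transcribed by stalled E. coli RNA polymerase on Illumina sequencing-chip clusters. They were titrated with SNAP-549-labelled MS2 coat protein from 0.7 or 1.5 nM, doubling to 3 µM, without and then with constant ligand. Buffer: 100 mM Tris-HCl pH 7.5, 80 mM KCl, 4 mM MgCl2, BSA, DTT, yeast tRNA, Tween-20. Green signal was normalised to red-channel RNA signal and control-cluster median Fmax. Apparent Kd is the median of filtered per-cluster binding-curve fits.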

[1] = designed as: OFF switch for flavin mononucleotide, no ligand
[2] = ligand present: flavin mononucleotide, designed as: OFF switch for flavin mononucleotide
[3] = designed as: ON switch for flavin mononucleotide, no ligand
[4] = ligand present: flavin mononucleotide, designed as: ON switch for flavin mononucleotide

Row | Sequence | apparent Kd [1] | apparent Kd [2] | apparent Kd [3] | apparent Kd [4]
1 | GUACUGUAGUGAGGAUAUACGAGAUCGAUAGAUCGGCGAUCCAUUAAUACAUGAGGAUCACCCAUGUAGAAGGCACUUCAGUAC | 6.25 nM | 78.4 nM |  | 
2 | CUGAGGUCAGGAUAUGCAUGGCGGGACUUGCGUCGUGGCGUGGAGAAGGGACAUGAGGAUCACCCAUGUGGAGA | 83 nM | 81.1 nM |  | 
3 | UCGUAUAAGGGCAUUACACAUGAGGAUCACCCAUGUACGUUAGAGGAUAUGCAUUCCAGUUGAACGUAGAAGGCUAGAGAAGGG | 132 nM | 129 nM |  | 
4 | GGUGAGUGAGGAUAUCCAGGUCCUGACAUGAGGAUCACCCAUGUAUACGUCACGUGCGGAGGAGAAGGCACAAUAA | 91.1 nM | 297 nM |  | 
5 | UAAUAAAACGAUCGGCGGUCCAUACAUGAGGAUCACCCAUGUAGAAGGGACUCUACAAAGUAGAGUCAGGAUAUACAAGAUCGA | 8.19 nM | 108 nM |  | 
6 | CAUAACGGCUGAGGAUAUUGAAUGUGCGUGGACAUGAGGAUCACCCAUGUUCAAGAAGGCAGCAAUUUACUUGGAUCUAUCCGC | 66.2 nM | 217 nM |  | 
7 | CCCGUGUGUUAAGGAUAUGGCAGGCGCGUUGAACCAGAAGGUAGCACAUGAGGAUCACCCAUGUGAAUGCUCGCGACUCGAGCG | 43.6 nM | 18.2 nM |  | 
8 | ACUUAUGAAGGAUAUACUAGCGACAUGCACUCAACACGCGCACAUGAGGAUCACCCAUGUAGAAGGUCAAACAU | 25.8 nM | 23.1 nM |  | 
9 | AAUAAACUCACAGGAUAUAGCAUAGGUCGCGUGAACUUACAGACGACUAUGCUAGAAGGGUGACCACAUGAGGAUCACCCAUGU |  |  | 880 nM | 186 nM
10 | AUAGGAUUGCGAGGAUAUUAGCGCGGGCCUUCAGACUUACGAAAUGACAUGAGGAUCACCCAUGUUAAGAAGGCGCAUCAAAUG | 6.58 nM | 58.3 nM |  | 
11 | GCCUCACAUGAGGAUCACCCAUGUCAGGAUAUAGGAGACGGUAGCUUUGCUGCCAUCGCUAGAAGGGACUGGCU | 68.2 nM | 111 nM |  | 
12 | UGGACUGGGCAGAAGGGACAUGAGGAUCACCCAUGUCUUGGGCUACUUCAGUCAGGAUAUGCCCAUUAAAUAUCCGUGCAUCAA | 14.9 nM | 73.3 nM |  | 
13 | UGUUGUUCAGGAUAUGAUGUAUAAUACAUGAGGAUCACCCAUGUGGGUCCUGAUUUGGCGUCAGAAGGGAAUGUUG | 88.3 nM | 146 nM |  | 
14 | GACCUGACAUAAUAAUGUAGAAAUACAUGAGGAUCACCCAUGUAGGAUAUGCAGUGGAAUACACUGCAGAAGGACAUAGUCAGG | 15.9 nM | 22.9 nM |  | 
15 | CGAGUACAUGAGGAUCACCCAUGUUAUGAAUUGUCAGGAUAUGGGUAUUGGUGACAUGCGCCAGAAGGGACGUCUG |  |  | 232 nM | 124 nM
16 | GUCAGCUCGUGAGGAUAUACAACACUGCAUCGGCAGUGUAUUAAGAUCACAUGAGGAUCACCCAUGUAGAAGGCACGAGCUGAU | 13 nM | 246 nM |  | 
17 | AAGAAGUCAGGAUAUCCAGCUCGUCACUUGCGUGAUGAGUUGGAGAAGGGACAUGAGGAUCACCCAUGUAAAGU | 56.9 nM | 55.5 nM |  | 
18 | GGGUACAUCGGAGGAUAUCAUGUAAAUACAUGAGGAUCACCCAUGUCGAUGAAGACAUCGGAGAUUGAGAAGGCCGAUGUACCG |  |  | 1070 nM | 76.3 nM
19 | GCAGGUUAAGUCAGGAUAUACCUAUGGAUACAUAGGUAGAAGGGACAUGAGGAUCACCCAUGUGGCUCACCUGC | 24.2 nM | 40.2 nM |  | 
20 | AUUAUACAUGAGGAUCACCCAUGUAAUUAAUCUAGUAAGAUCUAGGAUAUCAGCUCGAAUAGAGCUGAGAAGGAGAUCACAUGU |  |  | 53.6 nM | 20.7 nM
21 | UACAGACAUGAGGAUCACCCAUGUAAGGAUAUCGGUACCGAUGGUAUAAUCUACUCGGCGAGAAGGUACAGUGU | 23.1 nM | 26.7 nM |  | 
22 | GUUUUGGGAGGAUAUGCGUGGAUUAUUUUCGUAUGUUGUUUACAUGAGGAUCACCCAUGUAGAAGGUCUAGAGC | 39.7 nM | 133 nM |  | 
23 | UGUUGAUAGCAGAAGGACAUGAGGAUCACCCAUGUAUGGAUACAAAUAUAUGUAGGAUAUGCUAUUAACUAAGAGUGAGCGUUC | 9.12 nM | 24.4 nM |  | 
24 | CCAUGGUGGGCAGGAUAUCGUCCAGCUUGCGGACGAGAAGGGCUCAAACAUGAGGAUCACCCAUGUGAAGAGCGGGUUGUCCAA | 24.6 nM | 146 nM |  | 
25 | GACUUUCGGGCAGGAUAUGGGUGCCGUCAAGACAUGAGGAUCACCCAUGUCCCAUACACGAGCGCUCAGAAGGGCUCAUUGUAG |  |  | 67 nM | 32.9 nM
26 | UUUUUACAUGAGGAUCACCCAUGUCAGGAUAUGUUUAUAUUUUAUUAUUUUAUUUUUUACAGAAGGGACUAUUA | 136 nM | 66.6 nM |  | 
27 | GUAGCAACAUGAGGAUCACCCAUGUAGGAUAUCGCUAUUGUAAUCAUGAAACAUGAUUACAAUAGCGAGAAGGACAUAAGCUAC | 6.67 nM | 8.84 nM |  | 
28 | CAUGAUCAUGUAGGAUAUAUACUGGAAUACAGUAUAGAAGGACAUGAGGAUCACCCAUGUUAUGUGCCUCCAAGUGAGAUCAUG | 20.1 nM | 28.3 nM |  | 

Row | Sequence | apparent Kd [1] | apparent Kd [2] | apparent Kd [3] | apparent Kd [4]
29 | ACCGAACAUGAGGAUCACCCAUGUGAGGAUAUAGACGUGAAUUAAACACGUAACAAAACUAGAAGGCACUGGGC | 30.8 nM | 14.9 nM |  | 
30 | UGUUUGUGAGGAUAUCCAAUAUAUGACAUGAGGAUCACCCAUGUUUCCACUCGUACCUCCGGAGAAGGCACUGCGU | 29.1 nM | 26 nM |  | 
31 | AGUACUACAGGAUAUACAUGAGUGAUACUCAUAUACCUUCUACAUGAGGAUCACCCAUGUAGAAGGGUAGUACA | 15.3 nM | 12.5 nM |  | 
32 | AAUAUGUUGCAGAAGGCUAUAUUUUUUUAGUACCUCAUGACAUGAGGAUCACCCAUGUUUUUGUUGGAGGAUAUGCAAUAUAUU | 8.07 nM | 7.56 nM |  | 
33 | AAGUAGGCAGGAUAUACAUGAGGAUCACCCAUGUGCCUAUACAAGGUAAUCUUGGGAGGUAGAAGGGCCUACAA | 33.9 nM | 166 nM |  | 
34 | CUGUAUGAUGUAGGAUAUACAAUAAUAUUGUUAGUAGAAGGACAUGAGGAUCACCCAUGUAAAUUAAUUUUAAUUAUUUUUGCG | 47.2 nM | 36.6 nM |  | 
35 | UCCUUGUCCUGAGGAUAUCCGCGGUUCCCAUAAGGAGAAGGCAGGACAUGAGGAUCACCCAUGUACCCAGAAAACGUGCAGAGU | 24 nM | 156 nM |  | 
36 | AGUUAAUAUCGAGGAUAUCUCAUGGAUACAUGAGGAUCACCCAUGUUAAUGGGAGAAGGCGAUAUUAACAGCAUGUUACAUGCA |  |  | 28 nM | 7.38 nM
37 | UUUUUAUAAUAGAAGGAGGACUUCAUGAGGAUCACCCAUGUGUUAGUACUUAGGAUAUGUAAUAACAUGAGGAUCACCCAUGUC |  |  | 45.3 nM | 45.7 nM
38 | AUCAUGUAAGGAUAUCUUACAUGUGACUUCGGUCACUGUUCAGAGAAGGUACAUGAGGAUCACCCAUGUAGAAC | 18.8 nM | 28.4 nM |  | 
39 | UUUUGACAUGAGGAUCACCCAUGUCAGGAUAUAGUAGGACAAAUAAAUAAAAGUUCUACUAGAAGGGAUAUGGA | 23.2 nM | 37.5 nM |  | 
40 | CCUGAGUCAGGAUAUUGUACCGGCCUGAAGCCAAGCCGACCCAAGAAGGGACAUGAGGAUCACCCAUGUGAAAA | 21.3 nM | 22.9 nM |  | 
41 | GCACUGGCAGGAUAUACAUGAGGAUCACCCAUGUGACCCUUGAUGUACUCGCGUACACGUAGAAGGGCCUGUGC | 120 nM | 571 nM |  | 
42 | GGACAUCCCACAGGAUAUGCUGGACUUUGUCCAGCAGAAGGGUGAACAUGAGGAUCACCCAUGUAUAGGAUGUCCAUAUUUAAU |  |  | 963 nM | 128 nM
43 | UACUAUAAGGAGGAUAUCGUAUCGGAAACGAUACGAGAAGGCUUAACAUGAGGAUCACCCAUGUUCUUCAAUAA | 16.6 nM | 18.3 nM |  | 
44 | CGCUACAGCCAGAAGGACAUGAGGAUCACCCAUGUAGGAUAUGGGAGACACAGUCCCGUGUAGAGAAACUACGCUACUGUAGCG |  |  | 679 nM | 464 nM
45 | UCGUACAUUCGAGGAUAUCGGUGAUUAAUAAUACGAGAAGGCGAUUUUAGGCAUAAAGCCUUAGACAUGAGGAUCACCCAUGUA |  |  | 89.7 nM | 53.7 nM
46 | UUUUUGUCAGGAUAUGACUAGAUGCACGUUAGUGCAUCUACUUAGAAGGGACAUGAGGAUCACCCAUGUAUUCC | 29.8 nM | 24.3 nM |  | 
47 | GUAAAUCAUGUAGGAUAUGCAUGGCGAAGCUACGCAGAAGGACAUGAGGAUCACCCAUGUCUGUCCGUCUGCGUACAGACGGAC | 25.6 nM | 170 nM |  | 
48 | AGGCGACAUGAGGAUCACCCAUGUGAGGAUAUCGAACUCUACUGUUGUGAGAGUAAGGCGAGAAGGCACACAGU | 22.7 nM | 25.3 nM |  | 
49 | GGAUACAUACAGAAGGAUAUGAGAACAAAGACAUGAGGAUCACCCAUGUACAAAAGGUGGAACAAUCAGAAGGUCUAAACAACAAA |  |  | 72.2 nM | 61.2 nM
50 | CCGGAAUUGCAGGAUAUAGGAGUCGAUAGACACCUAGAAGGGCAGACAUGAGGAUCACCCAUGUGUCCUACCGG | 18.6 nM | 31.2 nM |  | 
51 | UUGAUGUCAGGAUAUGCUUAAUAUAUUUUAUUAUAAUAUAUACAUGAGGAUCACCCAUGUAGAAGGGACAUUGU | 28.7 nM | 23.8 nM |  | 
52 | GUGGGAAUCACAGGAUAUACAUGCGCCGCUUCGUUCUACAUGAGGAUCACCCAUGUGUGGUCCGUGUAGAAGGGUGUUUGUUAC |  |  | 31 nM | 10.8 nM
53 | AAUUUGUGAAAAUUACAUGAGGAUCACCCAUGUUAGGGAAUGCAGGAUAUGUGGUUUAUUAUUUUACAGAAGGGCAAUAAUUUU |  |  | 95.9 nM | 53.6 nM
54 | CAAUGUACCUAGGAUAUAACCUACGACAUUGGGUUAGAAGGAGGAACAUGAGGAUCACCCAUGUGACUUCGCAA | 10 nM | 11.9 nM |  | 
55 | AAGUCGCGGUCAGGAUAUCAGAAACAAAUUGACUGAGAAGGGAUGGCACAUGAGGAUCACCCAUGUCGUCGUCGCAGUGGGUGA | 116 nM | 155 nM |  | 

Source: the EternaBench riboswitch data
